Tests used:
[1] = Induction of IFN activity in pig EPT cells assessed as interferon titer at 1.5 uM after 24 hrs by microscopical method; type: functional, Sus scrofa
In short: (§1)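 Compounds were added to murine fibroblast L929 or piglet testicular EPT cells. Supernatant was taken after 24 and 48 h at 37 °C, 5% CO₂. IFN titers in the supernatant were then determined on L929 and EPT cell cultures.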

[2] = tested on: Vesicular stomatitis virus; experiment: Antiviral activity against Vesicular stomatitis virus infected in mouse L929 cells assessed as inhibition of virus-induced cytopathic effect treated immediately after viral infection measured after 24 hrs; type: functional, organism-based; conditions: L929, 24 h
In short: (§2)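 VSV grown in EPT or L929 cells to about 10⁶ ID₅₀/0.1 mL. Compounds in serial double dilution were added to cell monolayers at 37 °C, 5% CO₂, either 24 h before infection (preventive) or immediately after it (therapeutic). VSV was then added and cultures held 24 h. Cytopathic effect was scored microscopically. IC₅₀ is reported as −lg molar concentration giving 50% inhibition of cytopathic action, with confidence interval at P < 0.05.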

[3] = tested on: Vesicular stomatitis virus; experiment: Antiviral activity against Vesicular stomatitis virus in mouse L929 cells assessed as inhibition of virus-induced cytopathic effect treated 24 hrs before viral infection measured after 24 hrs; type: functional, organism-based; in short: as §2
[4] = tested on: Vesicular stomatitis virus; experiment: Antiviral activity against Vesicular stomatitis virus in EPT cells assessed as inhibition of virus-induced cytopathic effect treated 24 hrs before viral infection measured after 24 hrs; type: functional, organism-based; in short: as §2
L929 [5] = experiment: Induction of IFN activity in mouse L929 cells assessed as interferon titer at 1.1 uM after 24 hrs by microscopical method; type: functional; in short: as §1
[6] = (§3) Cytotoxicity against mouse L929 cells after 24 to 48 hrs; type: cell-based; conditions: L929 cells
In short: (§4)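 Monolayers at 37 °C, 5% CO₂; growth medium (L929: Eagle's MEM, EPT: Medium 199; both with 10% calf embryo serum and kanamycin, plus glutamine for L929) replaced by maintenance medium with 5% newborn calf serum holding compound at 1–1000. Read at 24–48 h after 0.5% crystal violet/70% ethanol staining, 540/620 nm. CC₅₀ = 50% monolayer destruction, given as −lg (M), confidence interval at P < 0.05.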

[7] = Selectivity index, CC50 for […] EPT cells to IC50 for Vesicular stomatitis virus treated immediately after viral infection; type: functional
In short: (§5)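 SI = CC₅₀/IC₅₀ for each cell line and each regimen (treatment 24 h before or immediately after VSV infection). For CC₅₀, the medium on EPT or L929 monolayers was replaced with maintenance medium containing 5% newborn calf serum plus compound at 1–1000. After 24–48 h at 37 °C, 5% CO₂, cells were stained with 0.5% crystal violet in 70% ethanol and read at 540/620. CC₅₀ is the concentration giving 50% monolayer destruction.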

[8] = Selectivity index, CC50 for pig EPT cells to IC50 for Vesicular stomatitis virus treated 24 hrs before viral infection; type: functional; in short: as §5
[9] = Cytotoxicity against pig EPT cells after 24 to 48 hrs; type: cell-based, Sus scrofa; conditions: for CC50: EPT cells; for pCC50: ept; in short: as §4
[10] = tested on: Vesicular stomatitis virus; experiment: Antiviral activity against Vesicular stomatitis virus infected in EPT cells assessed as inhibition of virus-induced cytopathic effect treated immediately after viral infection measured after 24 hrs; type: functional, organism-based; in short: as §2
[11] = Selectivity index, CC50 for mouse L929 cells to IC50 for Vesicular stomatitis virus treated immediately after viral infection; type: functional; in short: as §5
[12] = Selectivity index, CC50 for mouse L929 cells to IC50 for Vesicular stomatitis virus treated 24 hrs before viral infection; type: functional; in short: as §5
[13] = Ratio of tilorone CC50 for […] EPT cells to IC50 for Vesicular stomatitis virus treated 24 hrs before viral infection over compound CC50 for […] EPT cells to IC50 for Vesicular stomatitis virus treated 24 hrs before viral infection
L929 [14] = experiment: as §3; type: cell-based; conditions: l929; in short: as §4

Row | SMILES | Activity [1] | IC50 [2] [µM] | IC50 [3] [µM] | IC50 [4] [µM] | Activity (L929 [5]) | CC50 [6] [µM] | Ratio CC50/IC50 [7] | Ratio CC50/IC50 [8] | CC50 [9] [µM] | IC50 [10] [µM] | Ratio CC50/IC50 [11] | Ratio CC50/IC50 [12] | Ratio [13] | pCC50 [9] | pCC50 (L929 [14])
1 | CCCN(CCC)CCn1c2ccccc2c2nc3ccccc3nc21 | 32 | 3.55 | 1.29 | 2.69 | 8 | 219 | 23 | 55 | 148 | 6.61 | 158 | 169 | – | – | –
2 | c1ccc2nc3c(nc2c1)c1ccccc1n3CCN1CCCCCC1 | 32 | 3.8 | 1.29 | 2.69 | 64 | 145 | 17 | 49 | 132 | 7.94 | 62 | 110 | – | – | –
3 | CN1CCN(CCn2c3ccccc3c3nc4ccccc4nc32)CC1 | 32 | 4.79 | 1.38 | 1.45 | 4 | 97.7 | 17 | 57 | 81.3 | 4.68 | 46 | 71 | – | – | –
4 | CC1CCCCN1CCn1c2ccccc2c2nc3ccccc3nc21 (stereo unspecified) | 32 | 1.91 | 1.26 | 2.63 | 32 | 234 | 98 | 149 | 398 | 4.07 | 74 | 185 | – | – | –
5 | CC1CCN(CCn2c3ccccc3c3nc4ccccc4nc32)CC1 | 32 | 2.29 | 1.62 | 1.58 | 8 | 575 | 142 | 1783 | – | 20 | 78 | 358 | 20 | 2.55 | –
6 | CN(C)CCn1c2ccccc2c2nc3ccccc3nc21 | 32 | 11.2 | 1.45 | 1.45 | 16 | 91.2 | 9 | 56 | 81.3 | 9.55 | 58 | 63 | – | – | –
7 | CCN(CC)CCn1c2ccccc2c2nc3ccccc3nc21 | 32 | 2.19 | 1.29 | 3.39 | 64 | 646 | 76 | 139 | 457 | 6.17 | 79 | 499 | – | – | –
8 | CCCCN(C)CCn1c2ccccc2c2nc3ccccc3nc21 | 32 | 2.34 | 1.45 | 3.02 | 16 | 562 | 43 | 68 | 204 | 4.79 | 41 | 388 | – | – | –
9 | CCCCN(CC)CCn1c2ccccc2c2nc3ccccc3nc21 | 8 | 3.39 | 3.16 | 13.2 | 8 | 174 | 6 | 6 | 83.2 | 13.2 | 27 | 54 | – | – | –
10 | c1ccc2nc3c(nc2c1)c1ccccc1n3CCN1CCCC1 | 64 | 2.24 | 1.32 | 2.69 | 32 | 75.9 | 40 | 60 | 162 | 4.07 | 468 | 59 | – | – | –
11 | c1ccc2nc3c(nc2c1)c1ccccc1n3CCN1CCCCC1 | 32 | 2.57 | 1.35 | 2.88 | 64 | 178 | 164 | 323 | 933 | 5.62 | 224 | 132 | – | – | –
12 | c1ccc2nc3c(nc2c1)c1ccccc1n3CCN1CCOCC1 | 16 | 4.47 | 1.62 | 1.62 | 8 | – | – | 1258 | – | – | 17 | 659 | 15 | 2.69 | 2.97
13 | CCN(CC)CCOc1ccc2c(c1)C(=O)c1cc(OCCN(CC)CC)ccc1-2.Cl.Cl [TILORONE HYDROCHLORIDE] | 32 | 13.8 | 1.45 | 1.32 | 32 | 112 | 10 | 80 | 107 | 13.5 | 10 | 80 | – | – | –

Source: ChEMBL document CHEMBL1154890, “Synthesis, cytotoxicity, antiviral activity and interferon inducing ability of 6-(2-aminoethyl)-6H-indolo[2,3-b]quinoxalines” (Eur J Med Chem, 2010)
